The source made the active and inactive calls. The calls are words filed in the database; no cut-off is given here.
How the values were obtained:
[1] = target: T1, Vasopressin V2 receptor (Homo sapiens, UniProt P30518); assay: Inhibition of vasopressin V2 receptor (unknown origin) assessed as change in intracellular calcium levels incubated with compound treated with Tween-80 by fluorometric analysis; type: functional, cell-based
[2] = target: T1, Vasopressin V2 receptor; assay: Inhibition of vasopressin V2 receptor (unknown origin) assessed as change in intracellular calcium levels treated with centrifuged compound solution by fluorometric analysis; type: functional, cell-based
[3] = target: T1, Vasopressin V2 receptor; assay: Inhibition of vasopressin-stimulated vasopressin V2 receptor in human HTLA cells pre-incubated for 20 mins with centrifuged compound solution measured on day 4 by beta arrestin-recruitment mediated luciferase reporter gene assay
[4] = target: T1, Vasopressin V2 receptor; assay: Inhibition of vasopressin-stimulated vasopressin V2 receptor in human HTLA cells pre-incubated for 20 mins measured on day 4 by beta arrestin-recruitment mediated luciferase reporter gene assay; type: cell-based
[5] = target: T2, C-C chemokine receptor type 4 (Homo sapiens, UniProt P51679); assay: Inhibition of CCL22-stimulated CCR4 in human HTLA cells pre-incubated for 20 mins measured on day 4 by beta arrestin-recruitment mediated luciferase reporter gene assay
T2 sequence (P51679 whole entry): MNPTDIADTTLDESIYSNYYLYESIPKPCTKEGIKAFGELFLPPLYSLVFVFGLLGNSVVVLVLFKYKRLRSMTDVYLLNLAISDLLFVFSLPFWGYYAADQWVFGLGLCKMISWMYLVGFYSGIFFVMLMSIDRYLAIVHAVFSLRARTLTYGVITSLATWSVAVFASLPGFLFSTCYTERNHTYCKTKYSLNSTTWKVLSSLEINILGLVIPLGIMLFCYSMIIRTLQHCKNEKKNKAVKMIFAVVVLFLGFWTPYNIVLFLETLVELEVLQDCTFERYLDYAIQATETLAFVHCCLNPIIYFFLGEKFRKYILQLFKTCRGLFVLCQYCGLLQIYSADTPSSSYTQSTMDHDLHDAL

[6] = target: T1, Vasopressin V2 receptor; assay: Inhibition of vasopressin-stimulated vasopressin V2 receptor in human HTLA cells pre-incubated for 20 mins with Tween-80-treated compound solution measured on day 4 by beta arrestin-recruitment mediated luciferase reporter gene assay; type: cell-based
How it was run: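 Transfected HTLA β-arrestin/tTA-luciferase reporter cells were kept serum-free on day 3 and given compound (0.001 nM–100 μM final, pH 7.4 HEPES-HBSS buffer) for 20 min. They were then stimulated with 1 μM vasopressin overnight at 37 °C. Media was removed before day-4 luciferase read; normalized to vehicle/reference, sigmoidal regression.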

[7] = target: T2, C-C chemokine receptor type 4; assay: (§1) Inhibition of CCL22-stimulated CCR4 in human HTLA cells pre-incubated for 20 mins with centrifuged compound solution measured on day 4 by beta arrestin-recruitment mediated luciferase reporter gene assay; type: cell-based
How it was run: (§2)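 HTLA cells (stable β-arrestin2-TEV protease fusion, tTA-dependent firefly luciferase) transfected by CaPO4 with receptor-V2-tTA construct; next day plated 20 000 cells/well in 1% dialyzed FBS; day 3 serum-free DMEM; compound 0.001 nM–100 μM final in HBSS/20 mM HEPES pH 7.4 for 20 min, then 1 μM agonist overnight, 37 °C; day 4 luminescence after Bright-Glo 30 min; normalized to vehicle and reference; sigmoidal fit.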

[8] = target: T2, C-C chemokine receptor type 4; assay: Inhibition of CCL22-stimulated CCR4 in human HTLA cells pre-incubated for 20 mins with Tween-80-treated compound solution measured on day 4 by beta arrestin-recruitment mediated luciferase reporter gene assay
[9] = Inhibition of AmpC beta lactamase (unknown origin) incubated for 5 mins by UV-Vis spectrophotometric analysis in absence of Triton X-100
[10] = Inhibition of AmpC beta lactamase (unknown origin) incubated for 5 mins by UV-Vis spectrophotometric analysis in presence of Triton X-100
[11] = target: T3, Cruzipain (Trypanosoma cruzi, UniProt P25779); assay: Inhibition of Trypanosoma cruzi cruzaine using Z-Phe-Arg-aminomethylcoumarin as substrate incubated for 5 mins by spectrofluorimetric analysis in presence of Tween-80
How it was run: (§3)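 Cruzain at 0.4 nM final in 0.1 M sodium acetate pH 5.5 with 5 mM DTT and 1% DMSO. Compound preincubated with enzyme for 5 min, then 2.5 μM Z-FR-AMC added. Fluorescence increase (ex 355/em 460 nm) monitored for 5 min. Duplicate wells, two separate experiments. IC50 from variable-slope sigmoidal fit.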

[12] = target: T3, Cruzipain; assay: Inhibition of Trypanosoma cruzi cruzaine using Z-Phe-Arg-aminomethylcoumarin as substrate incubated for 5 mins by spectrofluorimetric analysis in absence of Tween-80; how it was run: as §3
[13] = target: T4, C-X-C chemokine receptor type 1 (Homo sapiens) (UniProt P25024); assay: Inhibition of CX3CL1-stimulated CX3CR1 in human HTLA cells pre-incubated for 20 mins with centrifuged compound solution measured on day 4 by beta arrestin-recruitment mediated luciferase reporter gene assay
T4 sequence (whole entry): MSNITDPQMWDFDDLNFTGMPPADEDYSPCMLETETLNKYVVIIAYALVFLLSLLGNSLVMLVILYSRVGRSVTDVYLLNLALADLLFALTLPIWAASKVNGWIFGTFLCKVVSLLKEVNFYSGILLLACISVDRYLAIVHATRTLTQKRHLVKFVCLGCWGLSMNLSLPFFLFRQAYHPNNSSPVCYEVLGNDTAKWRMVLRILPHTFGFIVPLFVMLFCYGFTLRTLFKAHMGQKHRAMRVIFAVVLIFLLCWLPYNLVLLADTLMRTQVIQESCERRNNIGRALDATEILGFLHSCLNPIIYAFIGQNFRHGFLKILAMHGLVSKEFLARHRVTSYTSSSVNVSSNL

[14] = target: T2, C-C chemokine receptor type 4; assay: Inverse agonist activity at CCR4 in human HTLA cells assessed as depression of basal activity incubated for 20 mins by beta arrestin-recruitment mediated luciferase reporter gene assay in absence of CCL22; type: cell-based
How it was run: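 β-Arrestin recruitment luciferase reporter in transfected HTLA cells without CCL22 agonist. Compounds ranged 0.001 nM to 100 μM final in HBSS/HEPES pH 7.4 buffer, with 20 min exposure in serum-free DMEM. Luminescence read on day 4.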

[15] = target: T5, C-C chemokine receptor type 4 (Homo sapiens) (UniProt P51679); assay: as §1; type: cell-based; how it was run: as §2
T5 sequence (whole entry): T2 sequence (P51679 whole entry)

[16] = Inhibition of AmpC beta lactamase (unknown origin) at 10 uM incubated for 5 mins in presence of vasopressin
How it was run: (§4)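 AmpC β-lactamase (1 nM) in 50 mM potassium phosphate pH 7.0 at room temperature; compound at 10 μM final from 10 mM DMSO stock, with or without 5 min preincubation with 1 μM vasopressin; enzyme incubated with sample 5 min, reaction started with 69 μM CENTA; absorbance change at 405 nm followed 2.5 min; quadruplicate.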

[17] = Inhibition of AmpC beta lactamase (unknown origin) at 10 uM incubated for 5 mins; how it was run: as §4

T1 sequence (P30518 whole entry): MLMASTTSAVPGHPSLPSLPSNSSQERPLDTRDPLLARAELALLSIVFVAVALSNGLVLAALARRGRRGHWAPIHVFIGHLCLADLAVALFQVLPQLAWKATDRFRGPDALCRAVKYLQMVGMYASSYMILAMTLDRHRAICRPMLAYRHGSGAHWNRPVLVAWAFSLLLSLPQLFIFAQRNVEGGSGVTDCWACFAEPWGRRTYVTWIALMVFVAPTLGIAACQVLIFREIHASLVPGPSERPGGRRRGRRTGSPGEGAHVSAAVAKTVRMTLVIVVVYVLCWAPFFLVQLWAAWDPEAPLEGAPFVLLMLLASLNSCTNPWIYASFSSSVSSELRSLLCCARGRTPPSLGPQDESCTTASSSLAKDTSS
T3 sequence (P25779 whole entry): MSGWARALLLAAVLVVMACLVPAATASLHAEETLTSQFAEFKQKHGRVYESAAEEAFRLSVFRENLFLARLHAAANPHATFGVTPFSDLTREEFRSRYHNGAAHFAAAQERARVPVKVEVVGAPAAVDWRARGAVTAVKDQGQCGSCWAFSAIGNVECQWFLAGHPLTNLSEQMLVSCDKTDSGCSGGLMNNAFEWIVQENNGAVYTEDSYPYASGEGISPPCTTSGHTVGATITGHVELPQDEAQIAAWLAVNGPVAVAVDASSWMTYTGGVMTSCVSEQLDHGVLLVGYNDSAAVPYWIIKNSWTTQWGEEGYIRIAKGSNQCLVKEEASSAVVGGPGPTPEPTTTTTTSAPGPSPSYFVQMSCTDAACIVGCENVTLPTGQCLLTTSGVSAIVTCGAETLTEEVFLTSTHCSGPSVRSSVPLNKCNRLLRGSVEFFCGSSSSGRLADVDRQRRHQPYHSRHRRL

| SMILES | inhibition [1] | inhibition [2] | IC50 [9] [µM] | IC50 [10] [µM] | IC50 [11] [µM] | IC50 [12] [µM] | inhibition [13] | inhibition [15] | also measured |
| --- | --- | --- | --- | --- | --- | --- | --- | --- | --- |
| CCC(C)n1ncn(-c2ccc(N3CCN(c4ccc(OCC5COC(Cn6cncn6)(c6ccc(Cl)cc6Cl)O5)cc4)CC3)cc2)c1=O (stereo not drawn) [ITRACONAZOLE] | Active | Active | – | – | – | – | – | – | IC50 [3]: 11.9 µM; IC50 [4]: 0.794 µM; IC50 [5]: 0.501 µM; IC50 [6]: 6.31 µM; IC50 [7]: 7.2 µM; IC50 [8]: 12.6 µM |
| O=c1c(-c2ccc(O)cc2)coc2cc(O)cc(O)c12 [GENISTEIN] | – | – | 16.7 | > 100 | > 400 | 82.7 | – | – | – |
| O=c1cc(-c2ccc(O)c(O)c2)oc2cc(O)cc(O)c12 [LUTEOLIN] | – | – | 21.9 | > 100 | 156 | 27.3 | – | – | – |
| O=c1c(O)c(-c2ccc(O)c(O)c2)oc2cc(O)cc(O)c12 | – | – | – | – | – | – | inactive | – | – |
| Clc1ccccc1C(c1ccccc1)(c1ccccc1)n1ccnc1 [CLOTRIMAZOLE] | Active | Active | – | – | – | – | – | inactive | IC50 [14]: 1.6 µM; inhibition [6]: inactive |
| O=C1OC(c2cc(I)c(O)c(I)c2)(c2c(I)cc(O)cc2I)c2ccccc21 (stereo not drawn) | Active | Active | – | – | – | – | inactive | inactive | inhibition [16]: 7%; inhibition [17]: 77% |
